Experimental findings from ChEMBL document CHEMBL3862015, “Synthesis and biological evaluation of furocoumarin derivatives on melanin synthesis in murine B16 cells for the treatment of vitiligo” (2016) are described below.

Activity calls are given as the source filed them. The rule behind the calls is not given here.

One assay deals with B16-F10. Description: Induction of melanin synthesis in mouse B16F10 cells at 50 uM after 48 hrs by spectrophotometric analysis relative to control. Type of assay: functional. A digest of the protocol:
(§1)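 B16F10 cells in DMEM with 10% heat-inactivated FBS, penicillin/streptomycin, 37 °C, 5% CO2; 5 × 10^5 cells per well, allowed 24 h, then fresh medium with compound for 48 h. Cells washed in cold PBS, lysed in RIPA on ice 40 min, spun 10,000g 20 min; pellet dissolved in 1 M NaOH, 60 °C 2 h, A405, normalised to protein. Three experiments in duplicate.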
Regarding `O=Cc1cc(=O)oc2cc3oc4ccccc4c3cc12`, the result was Active.
The same measure, in the same setting: in the case of `O=c1ccc2cc3ccoc3cc2o1` it was “Active”; in that of `Cc1oc2cc3oc(=O)ccc3cc2c1C`, “Active”.
In the case of `Cc1cc(=O)oc2c1ccc1occc12`, the result was Active.
The same measure, in the same setting: in the case of `Cc1ccc(C(=O)OCc2cc(=O)oc3cc4oc5ccccc5c4cc23)cc1` it was 313.1%; in that of `Cc1coc2ccc3ccc(=O)oc3c12`, “Active”; in that of `Cc1coc2cc3oc(=O)cc(C)c3cc12`, “Active”.
In the case of `Cc1cc(=O)oc2cc3occ(-c4ccccc4)c3cc12`, the outcome was Active.
Consider `O=c1ccc2cc3c4c(oc3cc2o1)CCCC4`, for which the result was Active.
`O=c1ccc2ccc3oc4c(c3c2o1)CCCC4`: the outcome was Active.
As for `O=c1cc(CO)c2cc3c(cc2o1)oc1ccccc13`, the outcome was Active.
Take `O=c1ccc2cc3c(-c4ccccc4)coc3cc2o1`: the result was Active.
Take `Cc1oc2cc3oc(=O)cc(C)c3cc2c1C`: the result was Active.
The same measure, in the same setting: in the case of `O=c1ccc2ccc3occc3c2o1` it was “Active”.
In the case of `Cc1cc(=O)oc2cc3oc4c(c3cc12)CCCC4`, the outcome was Active.
As to `Cc1coc2cc3oc(=O)ccc3cc12`, the outcome was Active.
Compound `Cc1ccccc1/N=C/c1cc(=O)oc2cc3oc4ccccc4c3cc12` showed an Activity of 350.5%.
`Cc1cc(=O)oc2c1ccc1occ(C)c12`: the result was Active.
Consider `Cc1oc2ccc3ccc(=O)oc3c2c1C`, for which the result was Active.
On to `COc1c2occc2cc2ccc(=O)oc12` [METHOXSALEN], for which the Activity is 114.5%.
As for `Cc1oc2ccc3c(C)cc(=O)oc3c2c1C`, the outcome was Active.

The test system of the next assay is B16-F10. Description: Induction of melanin synthesis in mouse B16F10 cells at 50 uM after 48 hrs by spectrophotometric analysis relative to 8-MOP. Type of assay: functional. In outline: as §1
`Cc1ccc(C(=O)OCc2cc(=O)oc3cc4oc5ccccc5c4cc23)cc1`: the “fold change (FC)” value was 3.
Still for that read-out and setting: in the case of `Cc1ccccc1/N=C/c1cc(=O)oc2cc3oc4ccccc4c3cc12` it was 3.
